Source: ChEMBL document CHEMBL4431339, “1,2,3-Triazoles as Amide Bioisosteres: Discovery of a New Class of Potent HIV-1 Vif Antagonists” (J Med Chem, 2016)
Calls of active or inactive are those of the source. Unless noted, the rule behind the calls is not given here.

How the values were obtained:
[1] = target: Virion infectivity factor (Human immunodeficiency virus type 1 group M subtype B (isolate NY5)(HIV-1)) (UniProt P12504); assay: Antagonist activity against HIV-1 Vif in human MT4 cells assessed as inhibition of viral infection at 50 and 100 uM measured after 16 hrs by cell-based assay; conditions: Human immunodeficiency virus 1
Sequence of Virion infectivity factor (Human immunodeficiency virus type 1 group M subtype B (isolate NY5)(HIV-1)) (P12504 whole entry): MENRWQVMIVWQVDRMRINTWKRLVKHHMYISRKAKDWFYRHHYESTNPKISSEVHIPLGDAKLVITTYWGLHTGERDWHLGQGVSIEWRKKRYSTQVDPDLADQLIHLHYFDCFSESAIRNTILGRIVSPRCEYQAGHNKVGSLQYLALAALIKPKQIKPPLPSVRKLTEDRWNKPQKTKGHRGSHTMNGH

[2] = target: Virion infectivity factor (Human immunodeficiency virus type 1 group M subtype B (isolate NY5)(HIV-1)) (UniProt P12504); assay: (§1) Antagonist activity against HIV-1 Vif in human MT4 cells assessed as inhibition of viral infection at 50 uM measured after 16 hrs by cell-based assay; conditions: Human immunodeficiency virus 1
How it was run: (§2)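 Antiviral activity was measured against wild-type HIV-1 in permissive MT-4 cells as a Vif-specificity counter-screen. RN-18 was the positive control, and cells cultured without inhibitor were the negative control. "No activity" means no inhibition at 50 µM.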

[3] = target: Virion infectivity factor (Human immunodeficiency virus type 1 group M subtype B (isolate NY5)(HIV-1)) (UniProt P12504); assay: Antagonist activity against HIV-1 GFP-tagged Vif in human HEK293FT cells co-expressing HA-tagged A3G assessed as upregulation of A3G levels at 50 uM measured after 16 hrs by immunoblotting method; assay type: cell-based; conditions: Human immunodeficiency virus 1
How it was run: (§3)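 HEK293FT cells co-expressing HA-tagged A3G and either GFP-tagged Vif or Vif were incubated with or without compound (50 µM) for 16 h. Cell extracts were immunoblotted with anti-HA (A3G), anti-GFP (Vif) and anti-GAPDH antibodies. Untreated cells served as the comparison, and choline chloride was included as a negative control in the triazole series.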

[4] = target: Virion infectivity factor (Human immunodeficiency virus type 1 group M subtype B (isolate NY5)(HIV-1)) (UniProt P12504); assay: Antagonist activity against HIV-1 GFP-tagged Vif in human HEK293FT cells co-expressing HA-tagged A3G assessed as downregulation of Vif expression expression at 50 uM measured after 16 hrs by immunoblotting method; assay type: cell-based; conditions: Human immunodeficiency virus 1; how it was run: as §3
HeLa = assay: Cytotoxicity against human HeLa cells at 50 uM measured after 16 hrs by MTS assay relative to DMSO control; assay type: cell-based
[5] = target: Virion infectivity factor (Human immunodeficiency virus type 1 group M subtype B (isolate NY5)(HIV-1)) (UniProt P12504); assay: Antagonist activity against HIV-1 Vif in human H9 cells expressing A3G assessed as inhibition of viral replication by reverse transcriptase assay relative to vehicle-treated control; assay type: cell-based; conditions: Human immunodeficiency virus 1
How it was run: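 Antiviral activity was measured against wild-type HIV-1 in non-permissive (A3G-expressing) H9 cells and reported as IC50. RN-18 was the positive control, and cells cultured without inhibitor were the negative control. Selected compounds were tested across doses, and MTS cell viability was checked in parallel at 50 µM.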

[6] = target: Virion infectivity factor (Human immunodeficiency virus type 1 group M subtype B (isolate NY5)(HIV-1), UniProt P12504); assay: as §1; design: species or system Human immunodeficiency virus 1; how it was run: as §2
Sequence of Virion infectivity factor (P12504 whole entry): as above

SMILES	Activity [1]	Activity [2]	Activity [3]	Activity [4]	Activity (HeLa)	inhibition [5]	IC50 [6]
COc1ccccc1NC(=O)c1ccccc1Sc1ccc([N+](=O)[O-])cc1	inactive	inactive	Active	Active	Non-Toxic	Dose-dependent effect	–
COc1ccc(OC)c(-n2cc(-c3ccccc3S(=O)(=O)c3ccc([N+](=O)[O-])cc3)nn2)c1	–	inactive	–	–	Non-Toxic	Dose-dependent effect	–
COc1ccccc1-n1cc(-c2ccccc2Sc2ccc(C(F)(F)F)cc2)nn1	–	inactive	Active	Active	Non-Toxic	Dose-dependent effect	–
COC(=O)c1ccc(Sc2ccccc2-c2cn(-c3c(OC)cccc3OC)nn2)cc1	–	inactive	–	–	Non-Toxic	Dose-dependent effect	–
COC(=O)c1ccc(Sc2ccccc2-c2cn(-c3cccc(OC)c3OC)nn2)cc1	–	inactive	–	–	Non-Toxic	Dose-dependent effect	–
COc1ccc(OC)c(-n2cc(-c3ccccc3Sc3ccc([N+](=O)[O-])cc3)nn2)c1	–	inactive	Active	Active	Non-Toxic	Dose-dependent effect	–
COC(=O)c1ccc(Sc2ccccc2-c2cn(-c3ccc(OC)cc3OC)nn2)cc1	–	inactive	–	–	Non-Toxic	Dose-dependent effect	–
COc1cccc(-n2cc(-c3ccccc3Sc3ccc([N+](=O)[O-])cc3)nn2)c1OC	–	inactive	–	–	Non-Toxic	Dose-dependent effect	–
COc1ccccc1-c1noc(-c2ccccc2Sc2ccc([N+](=O)[O-])cc2)n1	–	–	Active	Active	–	–	Not Active
COC(=O)c1ccc(Sc2ccccc2-c2cn(-c3cc(OC)ccc3OC)nn2)cc1	–	inactive	Active	Active	–	–	–
COc1ccc(OC)c(-n2cc(-c3ccccc3S(=O)(=O)c3ccc(C(=O)O)cc3)nn2)c1	–	inactive	Active	Active	–	–	–
COc1ccc(OC)c(-n2cc(-c3ccccc3S(=O)(=O)c3ccc(N)cc3)nn2)c1	–	inactive	Active	Active	Non-Toxic	Dose-dependent effect	–
COc1ccccc1-n1cc(-c2ccccc2Sc2ccc([N+](=O)[O-])cc2)nn1	–	–	Active	Active	–	–	Not Active
